Data reported in ChEMBL document CHEMBL1671828 (ACS Med Chem Lett, 2011).
Activity calls are given as the source filed them. The rule behind the calls is not given here.

Assays:
[1] = biological target: Transporter (Rattus norvegicus) (UniProt Q63380); test: Displacement of [3H]nisoxetine from NET in Sprague-Dawley rat brain membranes at 10 uM; format: cell membranes; conditions: Membrane
[2] = biological target: Sodium-dependent dopamine transporter (Rattus norvegicus, UniProt P23977); format: cell membranes, Sprague-Dawley, Brain, Membrane
Sodium-dependent dopamine transporter, sequence (P23977 whole entry): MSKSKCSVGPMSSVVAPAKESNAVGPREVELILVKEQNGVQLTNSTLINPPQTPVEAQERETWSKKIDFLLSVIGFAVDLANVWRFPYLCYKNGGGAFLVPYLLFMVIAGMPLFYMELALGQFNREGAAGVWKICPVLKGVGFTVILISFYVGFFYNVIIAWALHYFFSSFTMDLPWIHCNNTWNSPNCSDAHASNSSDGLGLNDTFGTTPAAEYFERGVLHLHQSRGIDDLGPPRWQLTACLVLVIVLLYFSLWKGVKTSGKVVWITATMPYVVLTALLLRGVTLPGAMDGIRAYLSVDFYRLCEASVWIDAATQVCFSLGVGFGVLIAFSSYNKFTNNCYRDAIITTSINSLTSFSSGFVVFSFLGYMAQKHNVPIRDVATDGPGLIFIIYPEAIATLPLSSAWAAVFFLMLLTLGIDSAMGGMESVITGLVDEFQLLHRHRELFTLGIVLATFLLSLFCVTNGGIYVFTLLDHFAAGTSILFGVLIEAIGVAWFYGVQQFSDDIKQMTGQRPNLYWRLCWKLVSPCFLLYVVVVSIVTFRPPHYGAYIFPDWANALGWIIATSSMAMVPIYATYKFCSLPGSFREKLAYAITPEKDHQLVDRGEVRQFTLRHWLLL

[3] = biological target: Sodium-dependent serotonin transporter (Rattus norvegicus) (UniProt P31652); test: Displacement of [3H]citalopram from SERT in Sprague-Dawley rat brain membranes at 10 uM; format: cell membranes; conditions: Membrane
Sodium-dependent serotonin transporter (Rattus norvegicus), sequence (P31652 whole entry): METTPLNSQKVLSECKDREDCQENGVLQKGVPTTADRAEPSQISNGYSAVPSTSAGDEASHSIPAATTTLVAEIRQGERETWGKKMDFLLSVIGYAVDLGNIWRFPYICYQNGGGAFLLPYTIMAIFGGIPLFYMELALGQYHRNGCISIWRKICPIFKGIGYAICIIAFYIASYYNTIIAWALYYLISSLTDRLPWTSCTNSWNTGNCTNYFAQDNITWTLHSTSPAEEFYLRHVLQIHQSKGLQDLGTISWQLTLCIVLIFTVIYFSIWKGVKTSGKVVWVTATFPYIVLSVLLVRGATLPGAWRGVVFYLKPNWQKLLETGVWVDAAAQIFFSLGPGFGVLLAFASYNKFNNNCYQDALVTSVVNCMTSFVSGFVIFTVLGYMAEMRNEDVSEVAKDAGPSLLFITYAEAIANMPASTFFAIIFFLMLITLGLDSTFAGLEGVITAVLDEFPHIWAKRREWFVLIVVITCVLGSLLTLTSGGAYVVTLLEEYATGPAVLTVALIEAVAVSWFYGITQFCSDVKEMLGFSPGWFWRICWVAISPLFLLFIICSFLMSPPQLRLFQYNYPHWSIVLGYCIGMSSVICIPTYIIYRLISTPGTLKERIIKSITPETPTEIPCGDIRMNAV

[4] = biological target: Sodium-dependent serotonin transporter (Rattus norvegicus, UniProt P31652); test: Displacement of [3H]citalopram from SERT in Sprague-Dawley rat brain membranes; format: cell membranes, Membrane
Sodium-dependent serotonin transporter, sequence (P31652 whole entry): as above

Transporter = Transporter (Rattus norvegicus, UniProt Q63380); test: Displacement of [3H]nisoxetine from NET in Sprague-Dawley rat brain membranes; format: cell membranes, Membrane
Transporter, sequence (Q63380 whole entry): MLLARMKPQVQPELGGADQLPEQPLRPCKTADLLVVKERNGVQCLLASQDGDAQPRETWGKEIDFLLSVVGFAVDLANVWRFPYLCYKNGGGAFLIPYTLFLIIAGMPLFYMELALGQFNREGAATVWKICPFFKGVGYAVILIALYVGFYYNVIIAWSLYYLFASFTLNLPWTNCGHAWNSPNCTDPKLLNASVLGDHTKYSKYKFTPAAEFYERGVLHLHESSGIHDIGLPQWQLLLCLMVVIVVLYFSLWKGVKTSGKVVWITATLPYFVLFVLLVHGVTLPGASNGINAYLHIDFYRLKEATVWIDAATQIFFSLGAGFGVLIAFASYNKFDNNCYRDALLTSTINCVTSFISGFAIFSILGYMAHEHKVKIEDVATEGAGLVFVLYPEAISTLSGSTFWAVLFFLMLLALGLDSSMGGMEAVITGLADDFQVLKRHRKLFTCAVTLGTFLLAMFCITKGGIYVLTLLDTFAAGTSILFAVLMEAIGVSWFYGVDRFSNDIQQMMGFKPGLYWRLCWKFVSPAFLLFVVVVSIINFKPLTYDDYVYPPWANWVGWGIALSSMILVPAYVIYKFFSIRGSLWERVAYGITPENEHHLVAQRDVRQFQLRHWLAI

Mus musculus = test: Increase in horizontal locomotor activity in mouse measured after 30 mins post 4 hrs drug administration; format: functional, organism-based
How it was run: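 Mice; horizontal locomotor activity counts per min recorded over the first 30 min of each of the 4 h after drug injection. Several doses (mg/kg) were tested to give dose-effect curves. Each point is the average of six mice.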

[5] = biological target: Sodium-dependent dopamine transporter (Rattus norvegicus) (UniProt P23977); test: Inhibition of [3H]dopamine uptake at DAT in Sprague-Dawley rat brain membranes at 10 uM; format: cell membranes; conditions: Membrane
Sodium-dependent dopamine transporter (Rattus norvegicus), sequence (P23977 whole entry): as the sequence (P23977 whole entry) above

Transporter (Rattus norvegicus), sequence (Q63380 as listed by the source): as the sequence (Q63380 whole entry) above

Structure (SMILES)	inhibition [1]	Ki [2] [µM]	inhibition [3]	Ki [4] [µM]	Ki (Transporter) [µM]	Activity (Mus musculus)	inhibition [5]
NC(=O)CSC(c1ccc(F)cc1)c1ccc(F)cc1	inactive	1.57	inactive				
NC(=O)CSC(c1ccc(Cl)cc1)c1ccc(Cl)cc1		2.23		12.7			
NC(=O)CSC(c1ccc(Br)cc1)c1ccc(Br)cc1		1.93		2.2	77.7		
CN(C)C(=O)CSC(c1ccccc1)c1ccccc1	inactive	16.5	inactive				
CN(C)C(=O)CSC(c1ccc(F)cc1)c1ccc(F)cc1	inactive	9.51		25.9			
CN(C)C(=O)CSC(c1ccc(Cl)cc1)c1ccc(Cl)cc1		4.51		5.98	42.5		
CN(C)C(=O)CSC(c1ccc(Br)cc1)c1ccc(Br)cc1		2.45		3.21	19.2		
NC(=O)C[S@+]([O-])C(c1ccccc1)c1ccccc1	inactive		inactive			Dose-dependent effect	
NC(=O)C[S@@+]([O-])C(c1ccccc1)c1ccccc1	inactive		inactive			Dose-dependent effect	
NC(=O)C[S+]([O-])C(c1ccc(F)cc1)c1ccc(F)cc1 (racemic)	inactive	2.19	inactive				
NC(=O)C[S+]([O-])C(c1ccc(Cl)cc1)c1ccc(Cl)cc1 (racemic)	inactive			39		Dose-dependent effect	
NC(=O)C[S+]([O-])C(c1ccc(Br)cc1)c1ccc(Br)cc1 (racemic)	inactive	0.6		10.6			
CN(C)C(=O)C[S+]([O-])C(c1ccc(F)cc1)c1ccc(F)cc1 (racemic)	inactive			16.2			inactive
CN(C)C(=O)C[S+]([O-])C(c1ccc(Cl)cc1)c1ccc(Cl)cc1 (racemic)	inactive	34.6		22.3			
CN(C)C(=O)C[S+]([O-])C(c1ccc(Br)cc1)c1ccc(Br)cc1 (racemic)	inactive	21.3		14.2			
CNC(=O)C[S+]([O-])C(c1ccc(Cl)cc1)c1ccc(Cl)cc1 (racemic)	inactive	2.44	inactive				
CNC(=O)C[S+]([O-])C(c1ccc(Br)cc1)c1ccc(Br)cc1 (racemic)	inactive	1.65		33.2			
O=C(C[S+]([O-])C(c1ccccc1)c1ccccc1)NCCCc1ccccc1 (racemic)	inactive	2.66	inactive				
CN(C)CC[S+]([O-])C(c1ccccc1)c1ccccc1 (racemic)	inactive			45.8			inactive
CN(C)CC[S+]([O-])C(c1ccc(Cl)cc1)c1ccc(Cl)cc1 (racemic)		2.89		0.406	36.2		
CN(C)C(=O)C[S+]([O-])C(c1ccccc1)c1ccccc1 (racemic)	inactive		inactive				inactive
NC(=O)C[S+]([O-])C(c1ccccc1)c1ccccc1 (racemic)	inactive		inactive			Dose-dependent effect	
[O-][S+](CCN1CCOCC1)C(c1ccccc1)c1ccccc1 (racemic)	inactive		inactive				inactive
